Among the data in ChEMBL document CHEMBL1155522, “Molecular docking studies of phlorotannins from Eisenia bicyclis with BACE1 inhibitory activity” (Bioorg Med Chem Lett, 2010) are Activity, IC50 and Ki values, retold here.

A word on the IC50: it is the concentration that gives 50% inhibition. As a reminder, the Ki is a dissociation constant, usually derived from enzyme kinetics or from competition with a known ligand.

Experiment [1] has as its target T1, Beta-secretase 1 (Homo sapiens, UniProt P56817). Kind of experiment: Inhibition of human recombinant BACE1 after 60 mins by FRET assay. In outline:
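Test samples dissolved in 10% DMSO; the 50% inhibitory concentration is reported as mean ± S.E.M. of triplicate determinations.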

Experiment [2] addresses T1, Beta-secretase 1. Briefly: Noncompetitive inhibition of human recombinant BACE1 after 60 mins by Dixon plot analysis. In outline:
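Inhibitor dissolved in 10% DMSO and tested at two concentrations. A Dixon plot of reciprocal enzyme velocity (1/V) against inhibitor concentration was used to assign the inhibition type and to derive the Ki of the enzyme–inhibitor complex.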

T1 sequence (P56817 whole entry): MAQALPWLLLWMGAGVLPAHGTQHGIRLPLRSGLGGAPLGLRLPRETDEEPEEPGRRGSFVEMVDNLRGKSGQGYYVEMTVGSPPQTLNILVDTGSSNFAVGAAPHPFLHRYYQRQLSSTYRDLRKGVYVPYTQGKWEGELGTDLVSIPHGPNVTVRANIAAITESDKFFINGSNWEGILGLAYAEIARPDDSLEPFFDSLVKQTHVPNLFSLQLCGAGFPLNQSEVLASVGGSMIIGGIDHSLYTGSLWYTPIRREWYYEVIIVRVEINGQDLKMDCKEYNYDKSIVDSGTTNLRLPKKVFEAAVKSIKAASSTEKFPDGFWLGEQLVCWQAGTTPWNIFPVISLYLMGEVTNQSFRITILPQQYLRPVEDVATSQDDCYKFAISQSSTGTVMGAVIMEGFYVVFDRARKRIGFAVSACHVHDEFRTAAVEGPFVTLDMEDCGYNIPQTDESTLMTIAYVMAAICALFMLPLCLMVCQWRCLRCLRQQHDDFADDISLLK

For `Oc1cc(O)cc(Oc2c(O)cc(O)cc2Oc2c(O)cc(O)cc2O)c1` [TRIPHLOROETHOL A], in experiment [1], the Activity entry was “Dose-dependent effect” and the IC50 was 11.7 µM. For the same compound, the inhibitory constant (Ki) in experiment [2] stood at 12.1 µM.

`Oc1cc(O)c2oc3cc(O)c4oc5cc(O)cc(O)c5oc4c3oc2c1` [DIOXINODEHYDROECKOL]: in experiment [1], the Activity result is “Dose-dependent effect” and the half-maximal inhibitory concentration (IC50) was determined as 5.35 µM. For the same compound, the Ki in experiment [2] was determined as 8 µM.

For the compound `Oc1cc(O)cc(O)c1` [PHLOROGLUCINOL], in experiment [1], the Activity result was “Dose-dependent effect” and the IC50 stood at 36.5 µM.

As to `O=c1c(O)c(-c2ccc(O)c(O)c2)oc2cc(O)cc(O)c12`, the Activity result in experiment [1] was “Dose-dependent effect”.

Turning to `Oc1cc(O)cc(Oc2c(O)cc(O)c3c2Oc2c(O)cc(Oc4c(O)cc(Oc5c(O)cc(O)c6c5Oc5c(O)cc(O)cc5O6)cc4O)cc2O3)c1` [DIECKOL], in experiment [1], the Activity entry was “Dose-dependent effect” and the 50% inhibitory concentration (IC50) turned out to be 2.21 µM. Further, the inhibition constant Ki in experiment [2] came out at 1.5 µM.

Regarding `Oc1cc(O)cc(Oc2c(O)cc(O)c3c2Oc2c(O)cc4oc5c(Oc6cc(O)cc(O)c6)c(O)cc(O)c5c4c2O3)c1` [PHLOROFUCOFUROECKOL A], in experiment [1], the Activity result is “Dose-dependent effect” and the half-inhibitory concentration (IC50) is 2.13 µM. For the same compound, the Ki in experiment [2] is 1.3 µM.

In the case of `Oc1cc(O)cc(Oc2c(O)cc(O)c3c2Oc2c(O)cc(O)cc2O3)c1` [ECKOL], in experiment [1], the Activity entry was “Dose-dependent effect” and the concentration for half-maximal inhibition (IC50) was 12.2 µM. The Ki in experiment [2] was determined as 13.9 µM.

In the case of `Oc1cc(O)cc(Oc2c(O)cc(O)c3c2Oc2c(O)cc(Oc4c(O)cc(O)cc4O)cc2O3)c1`, in experiment [1], the Activity result is “Dose-dependent effect” and the IC50 was 8.59 µM. In experiment [2], the Ki worked out at 7.2 µM.
